The test system of one data set is A2780. The experiment in a line: Antiproliferative activity against human A2780 cells after 48 hrs by MTT assay. The class given is functional, cell-based. As to conditions: A2780, 48 h. The gist of the method: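 A2780 cells grown in DMEM with 10% FBS, L-glutamine and antibiotics, seeded at 10000 cells/well and allowed to adhere overnight. Treated 48 h across 20 µM–0.001 µM. MTT (5 mg/mL in PBS) added for 4 h, formazan dissolved in DMSO, absorbance read at 550 nm. % inhibition fit to a four-parameter log inhibitor vs response curve.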
(Formazan colour is commonly taken as a measure of viable cells.)

In data set [1] the target is PI3-kinase p110-alpha/p85-alpha (Homo sapiens, UniProt P42336). Briefly: Inhibition of recombinant human full-length N-terminal His-tagged p110 alpha/p85 alpha expressed in baculovirus expression system using PIP2 as substrate preincubated for 15 mins followed by substrate addition and measured after 60 mins by ADP HiLyte 647 tracer bound ADP2 antibody-Tb conjugate based HTRF assay. The gist of the method:
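PI3Kα at 150 ng/mL (diluted stock) in 50 mM HEPES pH 7.4, 3 mM MgCl2, 2 mM DTT, 0.05% CHAPS, 50 mM NaCl, 1 mM EGTA. Compound tested over 10–0.001 µM. Final reaction held 50 µM PIP2 and 1 µM ATP. Detection mix added for 1 h, then 665/615 nm ratio read. % inhibition versus concentration fitted by four-parameter nonlinear regression to give IC50.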

Data set [2] in a line: Drug uptake in Swiss mouse plasma at 10 mg/kg, po via gavage by LC-MS/MS analysis. The class given is ADME, organism-based. As to conditions: in vivo. The gist of the method: (§1)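 Female Swiss mice (n=3/group), fasted overnight, given single oral gavage dose in 0.5% CMC/0.5% Tween 80 (10 mL/kg) at 1, 3 or 10 mg/kg. Serial blood sampling at 0.16–8 h into heparinized tubes. Plasma extracted with acetonitrile containing verapamil internal standard and quantified by LC-MS/MS. Cmax, Tmax, AUC and t1/2 derived from the concentration–time profile.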

Data set [3] is described as follows: Metabolic stability in human liver microsomes assessed as parent compound remaining at 10 uM remaining after 120 mins in presence of NADPH by HPLC analysis. The class given is ADME, Microsome. As to conditions: read-out: Stabilty. In outline: (§2)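 Compound at 10 µM was incubated with 0.5 mg/mL liver microsomes and 1 mM NADPH (final). Samples were taken at 0, 15, 30, 60 and 120 min and stopped with acetonitrile, then centrifuged and the supernatant analysed by HPLC. Percent parent remaining was set relative to the 0 min peak area (100%).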
On the technique in general: Microsomes from liver hold many membrane-bound enzymes, among them those of drug oxidation.

Data set [4] addresses T1, Voltage-gated inwardly rectifying potassium channel KCNH2 (Homo sapiens, UniProt Q12809). Briefly: Inhibition of human ERG by patch-clamp assay.
In another data set the test system is PC-3. Briefly: Antiproliferative activity against human PC-3 cells after 48 hrs by MTT assay. The class given is functional, cell-based. As to conditions: PC-3, 48 h. In outline:
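PC3 cells grown in RPMI 1640 with 10% FBS and 1% penicillin/streptomycin at 37 °C, 5% CO2, seeded at 10000 cells/well. Treated 48 h across 20 µM–0.001 µM. MTT (5 mg/mL in PBS) added for 4 h, then DMSO solubilization and absorbance at 550 nm. Four-parameter nonlinear fit of % inhibition.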

A short description of data set [5]: AUC in Swiss mouse at 3 mg/kg, po via gavage by LC-MS/MS analysis. As to conditions: in vivo. Set-up: dose 3 mg/kg. The class given is ADME, organism-based. The gist of the method: as §1
A short description of data set [6]: Cmax in Swiss mouse at 3 mg/kg, po via gavage by LC-MS/MS analysis. It counts as ADME, organism-based. Also noted: route oral, dose 3 mg/kg. As to conditions: in vivo. The gist of the method:
as §1

The target in data set [7] is Serine/threonine-protein kinase mTOR (Homo sapiens, UniProt P42345). Briefly: Inhibition of recombinant human GST-tagged mTOR catalytic domain (1360 to 2549 residues) expressed in baculovirus expression system using GFP-4E-BP1 as substrate preincubated for 15 mins followed by substrate addition and measured after 60 mins by TR-FRET assay. In outline: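 Recombinant mTOR (FRAP1) was preincubated 15 min with serially diluted compound (10 µM–0.0005 µM, DMSO) in kinase buffer, 10 µL reaction. GFP-4E-BP1 (400 nM final) and ATP (8 µM final) were added and the reaction ran 1 h at RT. Quench buffer with Tb-anti-p4E-BP1 (pThr46) was added for 1 h at RT. TR-FRET 520/486 nm ratio was fitted by four-parameter sigmoidal regression.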

Another data set deals with Cytochrome P450 3A4 (Homo sapiens, UniProt P08684). Briefly: Inhibition of CYP3A4 in human liver microsomes using isoform-specific probe substrates preincubated for 5 mins followed by NADPH addition by LC-MS/MS analysis. It counts as ADME. The gist of the method: (§3)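 Human liver microsomes premixed with buffer and a CYP-specific FDA-recommended probe substrate, then spiked with inhibitor, in duplicate. After 5 min preincubation at 37 °C, reaction started with NADPH and run at 37 °C for a set time, then quenched. Metabolite formation quantified by HPLC/LC-MS/MS to derive the concentration giving 50% inhibition.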

Data set [8] can be described thus: Metabolic stability in dog liver microsomes assessed as parent compound remaining at 10 uM remaining after 120 mins in presence of NADPH by HPLC analysis. It counts as ADME, Canis lupus familiaris, Microsome. As to conditions: read-out: Stabilty. The gist of the method:
as §2

Data set [9] in a line: Elimination half life in Swiss mouse at 3 mg/kg, po via gavage by LC-MS/MS analysis. It counts as ADME, organism-based. As to conditions: in vivo, read-out: beta t1/2 (converted). The gist of the method:
as §1

The next data set has as its target Cytochrome P450 2C19 (Homo sapiens, UniProt P33261). Briefly: Inhibition of CYP2C19 in human liver microsomes using isoform-specific probe substrates preincubated for 5 mins followed by NADPH addition by LC-MS/MS analysis. The class given is ADME. The gist of the method: as §3
Another data set is filed under the species Homo sapiens. The experiment in a line: Channel blockade of human ERG G601S mutant expressed in mammalian expression system assessed as effect on surface expression of channel at 1 to 30 uM by HERG-Lite assay. As to conditions: dose microM 1-30. In outline:
(§4)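 HERG-lite assay scoring both channel blocking and trafficking inhibition, with test compound at 1, 10 and 30 µM. Geldanamycin (1 µM) served as the trafficking-inhibition reference and astemizole as the standard hERG binder.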

Another data set has as its system SK-OV-3. Briefly: Antiproliferative activity against human SK-OV-3 cells after 48 hrs by MTT assay. As to conditions: SK-OV-3, 48 h. The class given is functional, cell-based. The gist of the method:
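SK-OV-3 cells grown in McCoy's 5a with 10% FBS, 100 U/mL penicillin and 100 µg/mL streptomycin at 37 °C, 5% CO2, seeded at 10000 cells/well. Treated 48 h across 20 µM–0.001 µM. MTT (5 mg/mL in PBS) added for 4 h, DMSO solubilization, absorbance read at 550 nm. Four-parameter curve fit of % inhibition.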

Data set [10] is described as follows: Tmax in Swiss mouse at 3 mg/kg, po via gavage by LC-MS/MS analysis. It counts as ADME, organism-based. As to conditions: in vivo. In outline: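 Female Swiss mice (n=3/group) were fasted overnight, then gavaged with compound in 0.5% CMC/0.5% Tween 80 at 10 mL/kg. Serial blood samples at 0.16, 0.5, 1, 2, 4, 6 and 8 h were taken into heparinized tubes and spun to plasma. Plasma was extracted with acetonitrile containing verapamil (400 ng/mL) and quantified by LC-MS/MS against plasma calibration curves. Tmax was derived from the concentration–time profile.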

The target in data set [11] is T1, Voltage-gated inwardly rectifying potassium channel KCNH2. The experiment in a line: Inhibition of human ERG channel trafficking expressed in mammalian expression system at 1 to 30 uM by HERG-Lite assay. As to conditions: dose 1-30 µM. The gist of the method:
as §4

Data set [12] can be described thus: Metabolic stability in mouse liver microsomes assessed as parent compound remaining at 10 uM remaining after 120 mins in presence of NADPH by HPLC analysis. The class given is ADME, Microsome. As to conditions: read-out: Stabilty. In outline: as §2
In a further data set the target is Cytochrome P450 2D6 (Homo sapiens, UniProt P10635). Briefly: Inhibition of CYP2D6 in human liver microsomes using isoform-specific probe substrates preincubated for 5 mins followed by NADPH addition by LC-MS/MS analysis. The class given is ADME. In outline: as §3

Each structure is given as a SMILES string. The source made the active and inactive calls. The calls are words filed in the database; no cut-off is given here.

T1 sequence (Q12809 whole entry): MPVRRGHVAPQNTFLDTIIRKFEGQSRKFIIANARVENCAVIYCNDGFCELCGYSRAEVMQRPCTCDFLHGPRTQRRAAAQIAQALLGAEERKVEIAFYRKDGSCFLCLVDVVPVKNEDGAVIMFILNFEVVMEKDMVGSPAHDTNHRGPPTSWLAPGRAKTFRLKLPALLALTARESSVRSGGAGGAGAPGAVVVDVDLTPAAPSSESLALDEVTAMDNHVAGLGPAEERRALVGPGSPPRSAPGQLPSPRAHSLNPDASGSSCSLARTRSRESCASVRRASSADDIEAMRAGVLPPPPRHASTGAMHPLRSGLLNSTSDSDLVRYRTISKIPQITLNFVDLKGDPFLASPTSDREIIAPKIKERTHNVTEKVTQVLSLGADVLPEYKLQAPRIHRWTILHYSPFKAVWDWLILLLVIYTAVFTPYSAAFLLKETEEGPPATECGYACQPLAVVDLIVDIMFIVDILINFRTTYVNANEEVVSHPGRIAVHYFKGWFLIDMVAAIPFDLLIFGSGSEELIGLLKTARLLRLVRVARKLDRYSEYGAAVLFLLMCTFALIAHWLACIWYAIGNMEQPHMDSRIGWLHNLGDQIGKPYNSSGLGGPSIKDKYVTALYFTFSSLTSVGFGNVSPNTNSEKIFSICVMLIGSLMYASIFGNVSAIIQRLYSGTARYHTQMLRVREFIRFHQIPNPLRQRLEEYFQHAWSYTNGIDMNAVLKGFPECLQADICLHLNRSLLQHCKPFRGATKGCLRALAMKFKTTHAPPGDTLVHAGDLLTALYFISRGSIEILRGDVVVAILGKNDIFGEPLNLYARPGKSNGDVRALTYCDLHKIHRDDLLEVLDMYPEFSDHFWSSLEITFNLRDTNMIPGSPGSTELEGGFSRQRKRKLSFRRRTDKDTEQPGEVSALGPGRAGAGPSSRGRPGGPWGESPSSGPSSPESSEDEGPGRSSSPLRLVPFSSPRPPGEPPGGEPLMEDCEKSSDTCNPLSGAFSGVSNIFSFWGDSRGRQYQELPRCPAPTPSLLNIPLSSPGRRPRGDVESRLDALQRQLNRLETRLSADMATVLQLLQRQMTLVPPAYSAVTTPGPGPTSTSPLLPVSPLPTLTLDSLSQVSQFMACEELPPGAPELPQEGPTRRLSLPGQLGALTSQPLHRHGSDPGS
Chain of PI3-kinase p110-alpha/p85-alpha (P27986 whole entry): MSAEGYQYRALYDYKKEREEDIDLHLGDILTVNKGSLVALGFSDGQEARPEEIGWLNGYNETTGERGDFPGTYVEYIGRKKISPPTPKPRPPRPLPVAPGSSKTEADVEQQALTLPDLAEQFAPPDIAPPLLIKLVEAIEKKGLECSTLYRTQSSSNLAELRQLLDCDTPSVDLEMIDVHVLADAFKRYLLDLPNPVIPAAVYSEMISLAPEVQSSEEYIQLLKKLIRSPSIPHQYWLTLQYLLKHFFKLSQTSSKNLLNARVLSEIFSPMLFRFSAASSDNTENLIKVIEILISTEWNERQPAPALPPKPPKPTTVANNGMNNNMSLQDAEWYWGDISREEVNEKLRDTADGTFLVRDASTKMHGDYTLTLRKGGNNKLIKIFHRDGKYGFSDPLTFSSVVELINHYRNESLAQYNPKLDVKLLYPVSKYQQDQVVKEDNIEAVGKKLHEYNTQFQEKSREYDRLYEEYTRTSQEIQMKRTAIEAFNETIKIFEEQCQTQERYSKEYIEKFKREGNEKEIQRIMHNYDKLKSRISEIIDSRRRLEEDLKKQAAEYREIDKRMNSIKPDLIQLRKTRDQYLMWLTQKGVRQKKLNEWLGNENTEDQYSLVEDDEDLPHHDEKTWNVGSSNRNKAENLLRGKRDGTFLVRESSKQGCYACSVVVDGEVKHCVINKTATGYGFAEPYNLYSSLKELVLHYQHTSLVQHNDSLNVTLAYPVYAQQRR
Chain of PI3-kinase p110-alpha/p85-alpha (P42336 whole entry): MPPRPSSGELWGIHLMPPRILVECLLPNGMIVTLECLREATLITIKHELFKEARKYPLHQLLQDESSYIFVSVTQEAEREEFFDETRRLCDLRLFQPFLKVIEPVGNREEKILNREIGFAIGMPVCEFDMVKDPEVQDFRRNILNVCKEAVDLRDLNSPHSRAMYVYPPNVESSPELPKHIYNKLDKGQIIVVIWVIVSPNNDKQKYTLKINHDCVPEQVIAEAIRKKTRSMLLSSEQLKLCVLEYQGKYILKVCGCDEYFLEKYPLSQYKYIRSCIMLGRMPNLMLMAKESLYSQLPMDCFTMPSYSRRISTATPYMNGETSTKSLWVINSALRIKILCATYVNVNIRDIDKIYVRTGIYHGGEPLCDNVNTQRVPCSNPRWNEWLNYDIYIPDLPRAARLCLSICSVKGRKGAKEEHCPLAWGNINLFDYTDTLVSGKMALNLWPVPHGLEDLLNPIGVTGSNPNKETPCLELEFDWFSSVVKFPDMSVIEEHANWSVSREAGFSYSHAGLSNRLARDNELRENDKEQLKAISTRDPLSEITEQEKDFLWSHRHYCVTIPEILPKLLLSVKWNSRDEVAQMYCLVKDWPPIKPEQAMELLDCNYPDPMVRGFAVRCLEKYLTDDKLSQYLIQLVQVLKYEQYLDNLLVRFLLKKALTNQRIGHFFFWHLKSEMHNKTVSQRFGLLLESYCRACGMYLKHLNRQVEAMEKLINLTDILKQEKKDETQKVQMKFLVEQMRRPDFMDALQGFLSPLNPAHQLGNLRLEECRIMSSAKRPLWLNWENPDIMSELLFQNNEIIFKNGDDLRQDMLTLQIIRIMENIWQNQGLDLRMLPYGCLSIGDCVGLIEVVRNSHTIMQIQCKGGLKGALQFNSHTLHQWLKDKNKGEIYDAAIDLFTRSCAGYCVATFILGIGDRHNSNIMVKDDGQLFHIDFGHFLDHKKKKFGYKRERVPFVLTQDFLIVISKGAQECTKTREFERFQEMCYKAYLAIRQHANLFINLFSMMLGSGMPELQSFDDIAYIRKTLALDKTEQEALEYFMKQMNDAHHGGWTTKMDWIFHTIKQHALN
Chain of Cytochrome P450 2D6 (P10635 whole entry, canonical isoform): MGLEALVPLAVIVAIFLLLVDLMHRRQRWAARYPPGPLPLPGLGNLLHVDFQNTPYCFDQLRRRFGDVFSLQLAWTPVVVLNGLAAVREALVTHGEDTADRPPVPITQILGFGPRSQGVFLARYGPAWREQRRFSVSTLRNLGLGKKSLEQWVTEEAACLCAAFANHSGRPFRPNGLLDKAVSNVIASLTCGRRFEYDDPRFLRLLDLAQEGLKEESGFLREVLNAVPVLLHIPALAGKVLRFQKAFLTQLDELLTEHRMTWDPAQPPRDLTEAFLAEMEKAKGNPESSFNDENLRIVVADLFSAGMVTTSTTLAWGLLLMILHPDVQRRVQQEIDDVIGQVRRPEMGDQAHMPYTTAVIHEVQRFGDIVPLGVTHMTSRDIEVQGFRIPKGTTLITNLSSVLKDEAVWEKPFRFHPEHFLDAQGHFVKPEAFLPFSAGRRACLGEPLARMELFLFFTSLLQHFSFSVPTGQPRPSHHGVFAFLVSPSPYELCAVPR
Chain of Cytochrome P450 2C19 (P33261 whole entry, canonical isoform): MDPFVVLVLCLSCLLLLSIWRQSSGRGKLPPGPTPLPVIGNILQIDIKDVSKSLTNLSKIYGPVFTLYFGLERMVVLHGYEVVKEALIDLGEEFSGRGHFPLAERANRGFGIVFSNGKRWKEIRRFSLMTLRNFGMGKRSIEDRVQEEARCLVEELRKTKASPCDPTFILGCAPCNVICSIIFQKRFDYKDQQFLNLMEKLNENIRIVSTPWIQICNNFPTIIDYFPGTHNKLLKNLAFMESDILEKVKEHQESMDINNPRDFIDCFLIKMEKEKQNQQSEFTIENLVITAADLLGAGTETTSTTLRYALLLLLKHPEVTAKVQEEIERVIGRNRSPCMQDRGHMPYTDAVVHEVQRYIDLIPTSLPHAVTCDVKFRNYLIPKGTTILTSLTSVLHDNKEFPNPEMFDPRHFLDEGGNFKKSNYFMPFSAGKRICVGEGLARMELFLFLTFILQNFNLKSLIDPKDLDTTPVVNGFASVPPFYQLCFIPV
Chain of Cytochrome P450 3A4 (P08684 whole entry, canonical isoform): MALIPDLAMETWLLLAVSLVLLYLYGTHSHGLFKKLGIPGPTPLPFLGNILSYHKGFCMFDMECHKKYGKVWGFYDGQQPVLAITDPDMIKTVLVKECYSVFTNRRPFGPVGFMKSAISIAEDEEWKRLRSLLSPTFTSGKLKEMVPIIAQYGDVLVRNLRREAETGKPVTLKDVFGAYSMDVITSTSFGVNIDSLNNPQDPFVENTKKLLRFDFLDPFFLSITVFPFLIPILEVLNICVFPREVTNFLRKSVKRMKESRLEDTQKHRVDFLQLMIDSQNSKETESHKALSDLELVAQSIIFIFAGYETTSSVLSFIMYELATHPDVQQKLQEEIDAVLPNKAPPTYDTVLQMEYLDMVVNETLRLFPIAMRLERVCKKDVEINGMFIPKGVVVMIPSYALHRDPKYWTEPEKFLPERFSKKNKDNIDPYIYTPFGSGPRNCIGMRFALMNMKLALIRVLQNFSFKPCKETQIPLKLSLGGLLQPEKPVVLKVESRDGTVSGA

A word on the IC50: it is the concentration that gives 50% inhibition. For the molecule `Cc1cc(-c2nc(Oc3ccc(C(=O)N(C)C)cc3)nc(N3CCOCC3)n2)cnc1N`, the figures for the IC50 (in the data set on A2780; in data set [1]) were 1500 nM and 460 nM, respectively.

In the case of `CN(C)C(=O)c1ccc(Oc2nc(-c3cccc(O)c3)nc(N3CCOCC3)n2)cc1`, the Drug uptake entry in data set [2] was “Not Active”. Also, the IC50 came out at 90 nM in the data set with A2780 and 10 nM in [1].

Turning to `Cc1nc(N)ccc1-c1nc(Oc2ccc(C(=O)N(C)C)cc2)nc(N2CCOCC2)n1`, the IC50 is over 10000 nM in the data set with A2780 and 3400 nM in data set [1].

Take `Cc1nc(N)sc1-c1nc(Oc2ccc(C(=O)N(C)C)cc2)nc(N2CCOCC2)n1`: the results for the IC50 (in the data set on A2780; in data set [1]) were 1100 nM and 140 nM, respectively.

As a reminder, the EC50 is the concentration needed to bring the measured effect to its halfway point. A high value points to lower potency in that assay. Usually AUC stands for concentration integrated over time. Read a high AUC as high exposure. A word on the Cmax: it is the maximum level reached in the sampled fluid or tissue. For orientation: Tmax means the time at which the peak concentration occurs. As for `CN(C)C(=O)c1ccc(Oc2nc(-c3ccnc4[nH]ccc34)nc(N3CCOCC3)n2)cc1`, the remaining at 2 h, 10 µM in data set [3] was determined as 92%; in data set [8], 77%; in [12], 68%. For the same molecule, the IC50 is over 10000 nM in data set [4]; 370 nM in the data set on A2780; 220 nM in data set [7]; over 10000 nM on Cytochrome P450 3A4; over 10000 nM at Cytochrome P450 2C19; over 10000 nM at Cytochrome P450 2D6. The IC50 in [1] came to 80 nM. The EC50 with PC-3 came to 300 nM; with SK-OV-3, 370 nM. In addition, the AUC in [5] is 16.8 µM·h. The peak level in [6] (Cmax) was 3080 nM. Besides, the half-life in data set [9] was 2.8 h. Also, the result in the data set filed under Homo sapiens was Active. In [10], the Tmax is 1 h. The “inhibition (INH)” value in data set [11] is recorded as “Not Active”.

On to `CN(C)C(=O)c1ccc(Oc2nc(-c3cccc4[nH]ncc34)nc(N3CCOCC3)n2)cc1`, for which the remaining at 2 h, 10 µM in data set [3] came out at 100%; in data set [8], 83%; in data set [12] it was 45%. For the same molecule, the EC50 is 1970 nM in the data set with PC-3 and 520 nM with SK-OV-3. For the same molecule, the IC50 in the data set with A2780 is 520 nM; in data set [7], 1350 nM. This molecule registered an AUC in [5] of 5.25 µM·h.

As for `CN(C)C(=O)c1ccc(Oc2nc(-c3cccc4[nH]ccc34)nc(N3CCOCC3)n2)cc1`, the IC50 in the data set with A2780 worked out at 900 nM; in [1] it was 560 nM.

With `CN(C)C(=O)c1ccc(Oc2nc(-c3cccc4[nH]nnc34)nc(N3CCOCC3)n2)cc1`, the IC50 (in the data set on A2780; in data set [1]) was over 10000 nM each time.

Consider `CN(C)C(=O)c1ccc(Oc2nc(-c3ccc(N)nc3)nc(N3CCOCC3)n2)cc1`, for which the remaining at 2 h, 10 µM in data set [3] is 93%; in data set [8] it was 93%; in data set [12], 102%. Besides, the IC50 was over 1000 nM in data set [4]; 200 nM in the data set on A2780; 200 nM in data set [7]; over 10000 nM against Cytochrome P450 3A4; over 10000 nM on Cytochrome P450 2C19; over 10000 nM against Cytochrome P450 2D6. For the same molecule, the IC50 in data set [1] stood at 210 nM. For the same molecule, the values for the EC50 in the data set on PC-3 and with SK-OV-3 were 280 nM and 210 nM, respectively. Besides, the AUC in data set [5] turned out to be 10.9 µM·h. In addition, the concentration in data set [6] peaked (Cmax) at 2010 nM. Moreover, the half-life in [9] was 2.7 h. In the data set filed under Homo sapiens, the outcome was Active. Also, the Tmax in data set [10] stood at 1.4 h. Moreover, in data set [11], the “inhibition (INH)” value is listed as “Not Active”.

Regarding `CN(C)C(=O)c1ccc(Oc2nc(-c3cnc(N)[nH]3)nc(N3CCOCC3)n2)cc1`, the results for the IC50 (in the data set with A2780; in data set [1]) were 2360 nM and 900 nM, respectively.

Turning to `CN(C)C(=O)c1ccc(Oc2nc(-c3cnc(N)nc3)nc(N3CCOCC3)n2)cc1`, the EC50 in the data set with PC-3 was found to be 800 nM; in the data set with SK-OV-3, 220 nM. Besides, the IC50 in the data set on A2780 was found to be 560 nM; in data set [7], 960 nM; in [1], 270 nM.

As for `Cc1cc(N)ncc1-c1nc(Oc2ccc(C(=O)N(C)C)cc2)nc(N2CCOCC2)n1`, the IC50 (in the data set on A2780; in data set [1]) was over 10000 nM each time.

Values taken from ChEMBL document CHEMBL4699485, “Discovery and Development of SPR519 as a Potent, Selective, and Orally Bioavailable Inhibitor of PI3Kα and mTOR Kinases for the Treatment of Solid Tumors” (J Med Chem, 2020).
